Experimental data taken from ChEMBL document CHEMBL1157195, “Synthesis, cytotoxic activity, and SAR analysis of the derivatives of taxchinin A and brevifoliol” (Bioorg Med Chem, 2008).
Activity calls are given as the source filed them. The rule behind the calls is not given here.

What was measured:
[1] = (§1) Cytotoxicity against human A459 cells after 72 hrs by sulforhodamine B assay; format: cell-based
Method in brief: (§2)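 Human non-small lung cancer cells (A459, ATCC), exponentially growing, seeded at 4 × 10^4/mL in 96-well plates and pre-incubated 72 h at 37 °C, 5% CO2. Compounds added at 100, 10, 1 and 0.1 μM; further 72 h exposure. Cells fixed with cold 50% TCA (4 °C, 1 h), stained 30 min with 0.4% SRB in 1% acetic acid, dye solubilized in 10 mM unbuffered Tris; OD read at 570 nm.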

A459 = assay: as §1; format: cell-based; method in brief: as §2
[2] = Homo sapiens, A459, 72 h, read-out: IC50

SMILES | IC50 [1, 2] | other results
C=C1[C@@H](O[Si](CC)(CC)CC)C[C@H](OC(C)=O)[C@@]2(C)[C@@H](OC(C)=O)[C@H](OC(=O)c3ccccc3)C3=C(C)[C@@H](O[Si](CC)(CC)CC)C[C@@]3(C(C)(C)O)[C@@H](OC(C)=O)[C@H]12 | 87.3 µM | –
C=C1[C@@H](O)C[C@H](OC(C)=O)[C@@]2(C)[C@@H](OC(C)=O)[C@H](OC(=O)c3ccccc3)C3=C(C)C(=O)C[C@@]3(C(C)(C)O)[C@@H](OC(C)=O)[C@H]12 [13-OXO-TAXCHININ A] | 91.6 µM | –
C=C1[C@H]2C=C3CC(=O)C(C)=C3C(OC(=O)c3ccccc3)=C[C@]2(C)[C@@H](OC(C)=O)C[C@@H]1O | 80.7 µM | –
C=C1C(=O)C=C[C@]2(C)[C@@H]1C=C1CC(=O)C(C)=C1[C@@H](OC(=O)c1ccccc1)[C@@H]2OC(C)=O | 2.8 µM | –
CC(=O)O[C@H]1CC=C(C=O)[C@H]2C[C@]3(C(C)(C)O)CC(=O)C(C)=C3[C@@H](OC(=O)c3ccccc3)[C@H](OC(C)=O)[C@]12C | 31.6 µM | –
C=C1[C@H]2C[C@]3(C(C)(C)O)C[C@H](O)C(C)=C3[C@@H](OC(=O)c3ccccc3)[C@H](OC(C)=O)[C@]2(C)[C@@H](OC(C)=O)C[C@@H]1O | – | Activity (A459): inactive
C=C1[C@H]2C[C@]3(C(C)(C)O)CC(=O)C(C)=C3[C@@H](OC(=O)c3ccccc3)[C@H](OC(C)=O)[C@]2(C)[C@@H](OC(C)=O)C[C@@H]1O | – | Activity (A459): inactive
C=C1[C@H]2C[C@@]34C[C@@H](OC3(C)C)C(C)=C4[C@@H](OC(=O)c3ccccc3)[C@H](OC(C)=O)[C@]2(C)[C@@H](OC(C)=O)C[C@@H]1O | 46.5 µM | –
CC(=O)O[C@H]1CC=C(C=O)[C@H]2C[C@@]34C[C@@H](OC3(C)C)C(C)=C4[C@@H](OC(=O)c3ccccc3)[C@H](OC(C)=O)[C@]12C | 6.17 µM | –
C=C1C(=O)C=C[C@@]2(C)[C@@H](OC(C)=O)[C@H](OC(=O)c3ccccc3)C3=C(C)C(=O)C[C@@]3(C(C)(C)O)[C@@H](OC(C)=O)[C@H]12 | 2.48 µM | –
C=C1C(=O)C[C@H](OC(C)=O)[C@@]2(C)[C@@H](OC(C)=O)[C@H](OC(=O)c3ccccc3)C3=C(C)C(=O)C[C@@]3(C(C)(C)O)[C@@H](OC(C)=O)[C@H]12 [5,13-DIOXOTAXCHININ A] | 1.68 µM | –
C=C1C(=O)C=C[C@@]2(C)[C@@H](OC(C)=O)[C@H](OC(=O)c3ccccc3)C3=C(C)[C@@H](O)C[C@@]3(C(C)(C)O)[C@@H](OC(C)=O)[C@H]12 | 5.89 µM | –
C=C1[C@@H](O)C[C@H](OC(C)=O)[C@@]2(C)[C@@H](OC(C)=O)[C@H](OC(=O)c3ccccc3)C3=C(C)[C@@H](O)C[C@@]3(C(C)(C)O)[C@@H](OC(C)=O)[C@H]12 [TAXCHININ A] | 60.5 µM | –
C=C1[C@@H](O)C[C@H](OC(C)=O)[C@@]2(C)[C@@H](OC(C)=O)[C@H](OC(=O)c3ccccc3)C3=C(C)[C@H]4C[C@]3([C@@H](OC(C)=O)[C@H]12)C(C)(C)O4 | – | IC50 ([1]; a459): Not Active
C=C1[C@@H](O[Si](CC)(CC)CC)C[C@H](OC(C)=O)[C@]2(C)[C@@H]1C=C1CC(=O)C(C)=C1[C@@H](OC(=O)c1ccccc1)[C@@H]2OC(C)=O | 17.4 µM | –
C=C1C(=O)C[C@H](OC(C)=O)[C@@]2(C)[C@@H](OC(C)=O)[C@H](OC(=O)c3ccccc3)C3=C(C)[C@H]4C[C@]3([C@@H](OC(C)=O)[C@H]12)C(C)(C)O4 | 0.75 µM | –
C=C1C(=O)C[C@H](OC(C)=O)[C@@]2(C)[C@@H](OC(C)=O)[C@H](OC(=O)c3ccccc3)C3=C(C)[C@@H](O[Si](C)(C)C(C)(C)C)C[C@@]3(C(C)(C)O)[C@@H](OC(C)=O)[C@H]12 | 0.48 µM | –
C=C1[C@H]2C=C3CC(=O)C(C)=C3[C@@H](OC(=O)c3ccccc3)[C@H](OC(C)=O)[C@]2(C)[C@@H](OC(C)=O)C[C@@H]1O | 21.5 µM | –
CC(=O)O[C@H]1CC=C(C=O)[C@H]2C=C3CC(=O)C(C)=C3[C@@H](OC(=O)c3ccccc3)[C@H](OC(C)=O)[C@]12C | 11.3 µM | –
C=C1C(=O)C=C[C@]2(C)[C@@H]1C[C@]1(C(C)(C)O)CC(=O)C(C)=C1[C@@H](OC(=O)c1ccccc1)[C@@H]2OC(C)=O | 6.22 µM | –
C=C1[C@@H](O[Si](C)(C)C(C)(C)C)C[C@H](OC(C)=O)[C@@]2(C)[C@@H](OC(C)=O)[C@H](OC(=O)c3ccccc3)C3=C(C)[C@@H](O[Si](C)(C)C(C)(C)C)C[C@@]3(C(C)(C)O)[C@@H](OC(C)=O)[C@H]12 | – | IC50 ([1]; a459): Not Active
C=C1[C@@H](O)C[C@H](OC(C)=O)[C@@]2(C)[C@@H](OC(C)=O)[C@H](OC(=O)c3ccccc3)C3=C(C)[C@@H](O[Si](C)(C)C(C)(C)C)C[C@@]3(C(C)(C)O)[C@@H](OC(C)=O)[C@H]12 | 12.4 µM | –
C=C1C(=O)C[C@H](OC(C)=O)[C@@]2(C)[C@@H](OC(C)=O)[C@H](OC(=O)c3ccccc3)C3=C(C)[C@@H](O)C[C@@]3(C(C)(C)O)[C@@H](OC(C)=O)[C@H]12 | 3.16 µM | –
